The list is not random: actives were taken first. Their share in the collection is about 1.8%.
CHRM5 agonist – human M5 muscarinic receptor agonists, primary screen, CHO-K1 cells, Fluo-8 calcium fluorescence | Muscarinic acetylcholine receptor M5 (Homo sapiens), P08912 | CHO-K1 hM5 cells; 0% DMSO wells, 100% maximal acetylcholine response | activation, % at 3 µM | 360,000 compounds, 0.19% hits | AID 624037, 2012;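 active means activation above the run's mean over test compounds plus 3 SD, cut at about 23% in these data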;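 further: signal is peak over basal fluorescence ratio across the kinetic read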
Target sequence (P08912 whole entry, looked up): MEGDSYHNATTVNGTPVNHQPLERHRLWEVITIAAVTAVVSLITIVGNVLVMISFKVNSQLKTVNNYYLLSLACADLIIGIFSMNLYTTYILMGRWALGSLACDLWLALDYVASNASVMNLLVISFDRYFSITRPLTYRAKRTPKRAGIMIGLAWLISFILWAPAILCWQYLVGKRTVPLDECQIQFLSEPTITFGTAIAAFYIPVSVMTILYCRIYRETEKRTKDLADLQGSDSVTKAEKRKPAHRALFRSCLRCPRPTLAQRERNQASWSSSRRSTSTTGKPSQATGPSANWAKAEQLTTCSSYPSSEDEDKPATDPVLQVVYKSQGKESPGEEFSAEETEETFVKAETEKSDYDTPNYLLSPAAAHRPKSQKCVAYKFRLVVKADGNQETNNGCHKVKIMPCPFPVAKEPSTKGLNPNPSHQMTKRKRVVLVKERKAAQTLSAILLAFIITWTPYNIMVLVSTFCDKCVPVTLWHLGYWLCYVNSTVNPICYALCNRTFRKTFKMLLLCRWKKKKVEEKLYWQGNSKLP
CHRM5 PAM – human M5 muscarinic receptor positive allosteric modulators, primary screen, CHO-K1 cells, Fluo-8 calcium fluorescence | 360,000 compounds, 0.3% hits | AID 624038, 2012 | CHO-K1 hM5, ACh EC20 PAM; 0% = ACh EC20, 100% = ACh EC100 | Muscarinic acetylcholine receptor M5 (Homo sapiens), P08912 | activation, % at 3 µM;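 active means activation above the run cutoff, the mean activation of all test compounds plus 3 SD, cut at about 18% in these data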
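Probe or stimulus: acetylcholine, EC20 level; Assay system: human M5 receptor in CHO-K1 cells; Schedule: compound preincubation 140 s before EC20 acetylcholine addition; Technique: intracellular calcium via Fluo-8 fluorescence; Dosing: single-point, 3 µM nominal; Read-out basis: percent activation from peak-over-basal fluorescence ratio, scaled EC20-to-EC100 acetylcholine; Repeats: one well per compound, no replicates.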
M5 antag – human M5 muscarinic receptor antagonists, primary screen, CHO cells, Fluo-8 calcium fluorescence | Muscarinic acetylcholine receptor M5 (Homo sapiens), P08912 | CHO-hM5 cells, ACh EC80 | inhibition, % at 3 µM | 360,000 compounds, 0.59% hits | AID 624040, 2012;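 active means inhibition above a per-plate cutoff, the mean of that plate's test compounds plus 3 SD, cut at about 27% in these data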;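 further: 0% = acetylcholine EC80 with DMSO and 100% = DMSO without agonist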
M4 ag – human M4 muscarinic receptor agonists, primary screen, CHO-K1 cells, Fluo-8 calcium fluorescence | Muscarinic acetylcholine receptor M4 (Homo sapiens), P08173 | CHO-K1 hM4/Gqi5; vehicle 0%, full acetylcholine response 100% | activation, % at 3 µM | 360,000 compounds, 0.14% hits | AID 624127, 2012;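 active means activation above the run mean over all test wells plus 3 SD, cut at about 32% in these data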;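 further: peak over basal fluorescence ratio per well then scaled between controls; 0% = DMSO wells and 100% = acetylcholine at EC100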
M4 antag – human M4 muscarinic receptor antagonists, primary screen, CHO cells, Fluo-8 calcium fluorescence; Muscarinic acetylcholine receptor M4 (Homo sapiens), P08173; CHO-hM4 cells, ACh EC80; inhibition, % at 3 µM; 360,000 compounds, 0.73% hits; AID 624125, 2012;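 active means inhibition above its plate's cutoff, the mean inhibition of sample wells plus 3 SD, cut at about 27% in these data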;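 further: 0% = acetylcholine EC80 with DMSO and 100% = DMSO without agonist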
M4 PAM – human M4 muscarinic receptor positive allosteric modulators, primary screen, CHO-K1 cells, Fluo-8 calcium fluorescence; 360,000 compounds, 0.4% hits; CHO-K1 hM4/Gqi5, ACh EC20; 0% = ACh EC20, 100% = maximal ACh; AID 624126, 2012; activation, % at 3 µM; Muscarinic acetylcholine receptor M4 (Homo sapiens), P08173;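 active means activation above its plate's cutoff, the mean activation of sample wells plus 3 SD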
The depositor's hits bear a star; ! = not confirmed by another sample.

SMILES	CHRM5 agonist	CHRM5 PAM	M5 antag	M4 ag	M4 antag	M4 PAM
CCN(CC)CCOC(=O)C1(c2ccc(OC)c(OC)c2)CCCC1	-8	-16	28*	1	6	-12
CC1(C(=O)OCC(=O)Nc2ccc(C(N)=O)cc2)CC1(Cl)Cl (stereo not given)	-2	8	1	0	-12	8
CC(C)(C)OC(=O)NCCCCCc1cn(CC(=O)NCCCCCCCCCCC(=O)N2CCN(C(=O)OC(C)(C)C)CC2)nn1	6	-9	12	6	2	0
CN1CCN(C(=O)c2ccc3c(Cl)c4c(nc3c2)CCCC4)CC1	-3	5	10	1	6	15*
CC(C)COc1ccc(-c2nnc(-c3ccncc3)o2)cc1	1	1	5	2	6	17
COCCCNC1=C(C#N)C(=O)NC(c2cccs2)S1 (stereo not given)	0	-3	-3	0	-5	2
COc1ccc(-n2nnnc2C(c2cccc3ccccc23)N2CCN(C/C=C/c3ccccc3)CC2)cc1 (stereo not given)	-3	-17	10	2	9	-10
O=C(COc1cccnc1[N+](=O)[O-])c1c[nH]c2ccccc12	-1	14	-4	4	34*	14
CCCCCCCCCCCCCCCC[N+](C)(C)Cc1ccc(F)cc1	-13	-35	21	0	36*	-10
C=C1C(=O)C=C2CN(C(=O)c3ccccc3)[C@@](Cc3ccc(F)cc3)(C(=O)OC)[C@@H]12	81*	-41	93*	143*	96*	-18
Cc1ccc(S(=O)(=O)Nc2ccc3cn[nH]c3c2)c(C)c1	12	-5	4	6	0	0
CCS(=O)(=O)c1ncc(Cl)c(C(=O)Nc2ccc(S(=O)(=O)N3CCC(C)CC3)cc2)n1	-7	-10	27	13	47*	-11
CC1CCN(C(C)C(=O)Nc2ccc(S(=O)(=O)N3CCCC3)cc2)CC1 (stereo not given)	-10	-38	14	2	78*	-16
COC(C#CCCN(C)C)(c1ccccc1)c1ccccc1	-8	-19	94*	1	35*	-18
COc1ccc(C/C(C)=N/NC(=O)c2cccnc2)cc1	-2	19*	0	2	-18	33*
COc1ccc(NC(=O)C2CCCN(c3nn4c(=O)cc(C)nc4s3)C2)c(OC)c1 (stereo not given)	-6	0	-19	2	-9	-3
Cc1cc(-c2ccc(Cl)cc2)n2nc(N)nc2n1	-2	0	-11	0	-1	28*
CCN(CC)c1ccc(C=C2SC(=S)NC2=O)cc1	72*	-37	35*	21	10	-12
COc1ccc(N2CC(C(=O)N3CCN(c4ccccc4)CC3)CC2=O)cc1 (stereo not given)	-4	-13	31*	1	4	0
COc1ccccc1NC(=S)NC(=O)Cc1ccc(Cl)cc1	5	-7	9	4	1	-4
CCN(C(=O)COC(=O)C1CC1C)c1c(N)n(Cc2ccccc2)c(=O)[nH]c1=O (stereo not given)	3	1	-6	1	1	-3
O=C(NC(=S)NCc1cccnc1)c1cc(Br)ccc1Cl	-1	22*	-8	3	-3	12
O=C(NCC(=O)N(CC1CCCO1)C(C(=O)NC1CCCC1)c1cccnc1)c1ccco1 (stereo not given)	8	23*	-13	1	5	17
Cc1ccc(NC(=O)C2=C(c3ccccc3)S(=O)(=O)CCS2(=O)=O)cc1	-5	-2	10	5	39*	2
COC(=O)CCCCCCCCCCN1CCCCC1	-9	-6	-1	2	40*	-16
SMILES	CHRM5 agonist	CHRM5 PAM	M5 antag	M4 ag	M4 antag	M4 PAM
CCN(CC)CCNC(=O)c1ccc(NC(=O)c2cn(-c3ccccc3)nc2-c2cccs2)cc1	-10	-18	16	7	10	-17
c1ccc2c(c1)OC(CCCN1CCCCC1)c1ccccc1S2 (stereo not given)	-10	-28	22	12	19	-17
COc1ccc(CC(N)c2csc(Nc3cc(NCc4ccco4)ncn3)n2)cc1 (stereo not given)	2	1	0	9	-18	-1
Cc1cc(NC(=O)CCC(=O)N(CC(=O)NCC2CCCO2)c2cccc(F)c2)no1 (stereo not given)	-2	-2	16	0	13	-11
CCOC(=O)c1c(S(=O)(=O)NCC(=O)Nc2cc(C)ccc2C)c(C)n(C)c1C	-5	-5	16	-1	9	-3
COc1cc2cncc(Cc3ccc(Cl)cc3)c2cc1OC	6	-12	15	18	9	-3
Cc1cccc(CN2C(=O)/C(=C\c3ccc(C(=O)NCCN4CCOCC4)cc3)Sc3ccccc32)c1	-2	-13	31*	23	18	-10
Cc1ccc(-c2nc3ccccc3n2C(C(=O)NC(C)(C)C)C2CC2)cc1 (stereo not given)	0	0	1	3	-3	2
CC1(C(=O)NS(=O)(=O)c2cccc(Cl)c2)CCN1C(=O)Cc1ccc(-c2ccccc2)cc1 (stereo not given)	-1	-1	8	0	7	1
CC(=O)NCCC(=O)NCc1ccc(F)cc1	1	-9	-12	1	1	22*
COC(=O)N1C(=O)[C@](c2ccc(Cl)cc2)(C(C)C)N1C(=O)OC	4	-18	18	20	10	-8
CCCCNc1c(-c2ccc(OC)c(Sc3ccc(OC)cc3)c2)nc2cnccn12	-2	-14	19	13	16	-3
CC1=C(C(=O)N2CCCCCC2)CC(CC(=O)NCC2CCCCC2)C(=O)N1CCCN1CCCC1=O (stereo not given)	3	0	-5	1	-3	9
COCCN1C(=O)C(CC(=O)Nc2ccc(C(C)=O)cc2)SC1=Nc1ccccc1 (stereo not given)	-1	-12	29*!	12	0	-2
Cc1c(C(=O)Nc2ccncc2)sc2nc(-c3ccccc3)cn12	10	-13	5	26	-6	-6

Bioassay records as filed in PubChem.
